Laboratory results reported in ChEMBL document CHEMBL2407075, “Sulphonamido-quinoxalines: search for anticancer agent” (Eur J Med Chem, 2013).

Experiments:
Type in all cases: functional
UO-31 = assay: Growth inhibition of human UO31 cells after 48 hrs by sulforhodamine B assay; conditions: UO-31, 48 h; for CC50: read-out: LC50 (the source's name)
How it was run: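 NCI-60 screen. Cells grown in RPMI 1640 with 5% FBS and 2 mM L-glutamine, plated at 5000–40,000 cells/well and preincubated 24 h at 37 °C, 5% CO2. A time-zero plate is TCA-fixed at drug addition. DMSO stocks diluted in medium; five concentrations (0.01, 0.1, 1, 10, 100 µM). Exposure 48 h, then cold TCA fixation and 0.4% SRB staining, absorbance at 515 nm. GI50 is taken from the growth-percentage curve relative to time zero and control.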

A549 [1] = assay: Growth inhibition of human A549/ATCC cells assessed as cell growth at 10^-7 M after 48 hrs by sulforhodamine B assay; conditions: A549, 48 h, read-out: Activity
How it was run: (§1)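 Five-dose NCI-60 run (0.01, 0.1, 1, 10 and 100 µM, as 10-fold dilutions from a DMSO stock made at 400× the top final level). Cells were grown in RPMI 1640 with 5% FBS and 2 mM glutamine and plated for 24 h. They were then exposed for 48 h at 37 °C and 5% CO2. TCA fixation was followed by SRB staining with A515 read-out. Percent growth was taken relative to time-zero and control plates.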

HOP-92 = assay: Growth inhibition of human HOP92 cells assessed as cell growth at 10^-4 M after 48 hrs by sulforhodamine B assay; conditions: HOP-92, 48 h, read-out: Activity
How it was run: (§2)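 Five-dose screen at NCI. Cells in RPMI 1640 with 5% FBS and 2 mM L-glutamine, seeded at 5000–40,000 cells/well and grown 24 h at 37 °C, 5% CO2 before dosing, with time-zero plates TCA-fixed. Drug diluted from DMSO stock to 0.01, 0.1, 1, 10 and 100 µM final, 48 h. Cells fixed with cold TCA (10% final), stained with 0.4% SRB and read at 515 nm. Percent growth from Tz, control and test absorbances; GI50, TGI and LC50 from dose-response curves.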

IGROV-1 = assay: Growth inhibition of human IGROV1 cells assessed as cell growth at 10^-4 M after 48 hrs by sulforhodamine B assay; conditions: IGROV-1, 48 h, read-out: Activity; how it was run: as §2
BT-549 = assay: Growth inhibition of human BT549 cells assessed as cell growth at 10^-6 M after 48 hrs by sulforhodamine B assay; conditions: BT-549, 48 h, read-out: Activity; how it was run: as §1
SF-268 = assay: Growth inhibition of human SF268 cells assessed as cell growth at 10^-8 M after 48 hrs by sulforhodamine B assay; conditions: SF-268, 48 h, read-out: Activity
UACC-257 [2] = assay: Growth inhibition of human UACC257 cells assessed as cell growth at 10^-4 M after 48 hrs by sulforhodamine B assay; conditions: UACC-257, 48 h, read-out: Activity
OVCAR-5 = assay: Growth inhibition of human OVCAR5 cells assessed as cell growth at 10^-7 M after 48 hrs by sulforhodamine B assay; conditions: OVCAR-5, 48 h, read-out: Activity
786-0 = assay: Growth inhibition of human 786-0 cells assessed as cell growth at 10^-5 M after 48 hrs by sulforhodamine B assay; conditions: 786-0, 48 h, read-out: Activity; how it was run: as §1
RXF 393 [3] = assay: Growth inhibition of human RXF393 cells after 48 hrs by sulforhodamine B assay; conditions: RXF 393, 48 h; for CC50: read-out: LC50 (the source's name)
How it was run: (§3)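 Adherent cells in RPMI 1640 with 5% FBS and 2 mM L-glutamine were plated at 5000–40,000 cells/well and grown 24 h. Five concentrations (0.01–100 µM, DMSO stock) were added for 48 h at 37 °C. Cells were fixed with cold TCA (10% final) and stained with SRB, read at 515 nm. GI50 came from log concentration–growth curves against time-zero and control plates.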

NCI-H226 = assay: Growth inhibition of human NCI-H226 cells assessed as cell growth at 10^-8 M after 48 hrs by sulforhodamine B assay; conditions: NCI-H226, 48 h, read-out: Activity
HL-60(TB) = assay: Growth inhibition of human HL-60(TB) cells assessed as cell growth at 10^-7 M after 48 hrs by sulforhodamine B assay; conditions: HL-60, 48 h, read-out: Activity
How it was run: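 HL-60(TB) suspension cells were treated 48 h at 37 °C within the five-dose series (0.01–100 µM), fixed with 16% final TCA and SRB-stained, read at 515 nm. Percentage growth at each concentration = (Ti−Tz)/(C−Tz)×100, or (Ti−Tz)/Tz×100 when Ti<Tz, with time-zero (Tz) and untreated control (C) plates.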

OVCAR-4 = assay: Growth inhibition of human OVCAR4 cells assessed as cell growth at 10^-4 M after 48 hrs by sulforhodamine B assay; conditions: OVCAR-4, 48 h, read-out: Activity
[4] = Growth inhibition of human NCI-ADR-RES cells assessed as cell growth at 10^-6 M after 48 hrs by sulforhodamine B assay; conditions: read-out: Activity
NCI-H460 = assay: Growth inhibition of human NCI-H460 cells assessed as cell growth at 10^-7 M after 48 hrs by sulforhodamine B assay; conditions: NCI-H460, 48 h, read-out: Activity
A498 = assay: Growth inhibition of human A498 cells assessed as cell growth at 10^-7 M after 48 hrs by sulforhodamine B assay; conditions: A498, 48 h, read-out: Activity; how it was run: as §1
RXF 393 [5] = assay: Growth inhibition of human RXF393 cells assessed as cell growth at 10^-4 M after 48 hrs by sulforhodamine B assay; conditions: RXF 393, 48 h, read-out: Activity
COLO 205 = assay: Growth inhibition of human COLO205 cells assessed as cell growth at 10^-4 M after 48 hrs by sulforhodamine B assay; conditions: COLO 205, 48 h, read-out: Activity; how it was run: as §1
SN12C = assay: Growth inhibition of human SN12C cells assessed as cell growth at 10^-5 M after 48 hrs by sulforhodamine B assay; conditions: read-out: Activity
UACC-257 [6] = assay: Growth inhibition of human UACC257 cells assessed as cell growth at 10^-7 M after 48 hrs by sulforhodamine B assay; conditions: UACC-257, 48 h, read-out: Activity
OVCAR-3 = assay: Growth inhibition of human OVCAR3 cells after 48 hrs by sulforhodamine B assay; conditions: OVCAR-3, 48 h; for CC50: read-out: LC50 (the source's name); how it was run: as §3
A549 [7] = assay: Growth inhibition of human A549/ATCC cells assessed as cell growth at 10^-5 M after 48 hrs by sulforhodamine B assay; conditions: A549, 48 h, read-out: Activity; how it was run: as §1
NCI-H522 = assay: Growth inhibition of human NCI-H522 cells assessed as cell growth at 10^-7 M after 48 hrs by sulforhodamine B assay; conditions: NCI-H522, 48 h, read-out: Activity
SNB-75 = assay: Growth inhibition of human SNB75 cells assessed as cell growth at 10^-4 M after 48 hrs by sulforhodamine B assay; conditions: SNB-75, 48 h, read-out: Activity
U-251 = assay: Growth inhibition of human U251 cells assessed as cell growth at 10^-6 M after 48 hrs by sulforhodamine B assay; conditions: U-251, 48 h, read-out: Activity

Structure (SMILES) | CC50 (UO-31) [µM] | growth at 0.1 µM (A549 [1]) [%] | growth at 100 µM (HOP-92) [%] | growth at 100 µM (IGROV-1) [%] | growth at 1 µM (BT-549) [%] | growth at 0.01 µM (SF-268) [%] | growth at 100 µM (UACC-257 [2]) [%] | growth at 0.1 µM (OVCAR-5) [%] | growth at 10 µM (786-0) [%] | CC50 (RXF 393 [3]) [µM] | growth at 0.01 µM (NCI-H226) [%] | growth at 0.1 µM (HL-60(TB)) [%] | growth at 100 µM (OVCAR-4) [%] | growth at 1 µM [4] [%] | growth at 0.1 µM (NCI-H460) [%] | growth at 0.1 µM (A498) [%] | growth at 100 µM (RXF 393 [5]) [%] | growth at 100 µM (COLO 205) [%] | growth at 10 µM (SN12C) [%] | growth at 0.1 µM (UACC-257 [6]) [%] | other results
O=S(=O)(Nc1ccc(Cl)cc1)c1ccc2nc(-c3ccccc3)c(-c3ccccc3)nc2c1 | > 100 | 97 | 32 | 73 | 78 | 94 | 67 | 92 | -45 | > 100 | 91 | 99 | 52 | 89 | 105 | 76 | 51 | 73 | 21 | 99 | TGI (UO-31): > 100 µM; CC50 (OVCAR-3): > 100 µM; growth at 10 µM (A549 [7]): 5%; growth at 0.1 µM (NCI-H522): 90%; growth at 100 µM (SNB-75): 46%; growth at 1 µM (U-251): 87%
O=S(=O)(Nc1ccccn1)c1ccc2nc(-c3ccccc3)c(-c3ccccc3)nc2c1 | > 100 | 98 | 1 | 63 | 71 | 93 | 53 | 93 | -30 | > 100 | 100 | 97 | 21 | 84 | 106 | 87 | 38 | 57 | 26 | 103 | GI50 (RXF 393 [3]): 2.14 µM; GI50 (OVCAR-3): 2.17 µM; CC50 (OVCAR-3): > 100 µM; growth at 10 µM (A549 [7]): 9%; growth at 0.1 µM (NCI-H522): 88%; growth at 100 µM (SNB-75): 20%; growth at 1 µM (U-251): 84%
